The IC50 is the concentration at which inhibition is half-maximal. Broadly, the inhibition is the share of the control response that was lost under treatment.

Where only a bound is given, the exact number is not on record here.

The target of test [1] is T1, Thymidylate synthase (Lactobacillus casei, UniProt P00469).
T1 sequence (P00469 whole entry): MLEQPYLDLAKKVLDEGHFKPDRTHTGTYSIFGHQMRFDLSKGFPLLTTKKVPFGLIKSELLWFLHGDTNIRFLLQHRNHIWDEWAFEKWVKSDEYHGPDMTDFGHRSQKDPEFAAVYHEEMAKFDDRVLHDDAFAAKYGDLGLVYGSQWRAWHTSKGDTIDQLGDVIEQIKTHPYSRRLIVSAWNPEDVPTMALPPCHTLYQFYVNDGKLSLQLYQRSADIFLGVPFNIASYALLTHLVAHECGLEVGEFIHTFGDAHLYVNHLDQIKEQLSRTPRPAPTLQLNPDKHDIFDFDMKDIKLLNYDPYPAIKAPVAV
The experiment in a line: Compound was evaluated for the inhibition of Lactobacillus casei thymidylate synthase. Set-up: species or system Lacticaseibacillus casei.

Test [2] addresses GAR formyltransferase (Lactobacillus casei). The experiment in a line: Compound was evaluated for the inhibition of Glycinamide ribonucleotide formyl transferase (GAR) with formyl (6R) tetrahydrofolate as substrate.
Test [3] deals with Manca. In words: Compound was evaluated for the inhibition of Manca human lymphoma cell growth. The class given is functional, cell-based. In outline: (§1)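 Manca human lymphoma cells grown in RPMI medium with 10% fetal calf serum. Growth was estimated by tetrazolium reduction.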
Test [4] concerns the target T2, Dihydrofolate reductase (Homo sapiens, UniProt P00374).
T2 sequence (P00374 whole entry): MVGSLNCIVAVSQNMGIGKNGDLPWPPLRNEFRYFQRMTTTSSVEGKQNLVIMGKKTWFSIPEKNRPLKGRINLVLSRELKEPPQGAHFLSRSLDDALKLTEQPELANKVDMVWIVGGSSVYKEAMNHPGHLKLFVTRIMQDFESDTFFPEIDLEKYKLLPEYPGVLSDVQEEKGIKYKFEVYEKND
The experiment in a line: Compound was evaluated for the inhibition of recombinant human Dihydrofolate reductase (DHFR); no inhibition.

Test [5] deals with T2, Dihydrofolate reductase. In words: Compound was evaluated for the inhibition of recombinant human Dihydrofolate reductase (DHFR).
Test [6] addresses T3, Dihydrofolate reductase (Homo sapiens) (UniProt P00374).
T3 sequence (whole entry): T2 sequence (P00374 whole entry)
The experiment in a line: Percent inhibition against human DHFR. The settings on record: concentration not given here.

Test [7] has as its target Dihydrofolate reductase (Lactobacillus casei, UniProt P00381). In words: Compound was evaluated for the inhibition of Lactobacillus casei DHFR. Set-up: species or system Lacticaseibacillus casei.
Test [8] deals with Thymidylate synthase (Homo sapiens, UniProt P04818). The experiment in a line: Compound was evaluated for the inhibition of recombinant human thymidylate synthase.
Thymidylate synthase (Homo sapiens, UniProt P04818), sequence (P04818 whole entry): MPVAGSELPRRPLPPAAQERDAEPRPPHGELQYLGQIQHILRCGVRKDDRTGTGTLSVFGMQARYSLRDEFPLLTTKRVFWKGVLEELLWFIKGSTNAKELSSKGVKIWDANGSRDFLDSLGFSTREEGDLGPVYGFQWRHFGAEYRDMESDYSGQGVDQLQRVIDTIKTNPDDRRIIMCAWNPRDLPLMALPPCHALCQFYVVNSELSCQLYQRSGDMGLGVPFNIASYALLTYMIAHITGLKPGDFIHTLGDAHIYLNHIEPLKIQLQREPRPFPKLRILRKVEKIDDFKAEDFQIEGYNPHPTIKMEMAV
In test [9] the test system is Manca. In words: Compound was evaluated for the inhibition of Manca human lymphoma cell growth; no inhibition. Format: functional, cell-based. In outline: as §1

Dihydrofolate reductase (Lactobacillus casei, UniProt P00381), sequence (P00381 whole entry): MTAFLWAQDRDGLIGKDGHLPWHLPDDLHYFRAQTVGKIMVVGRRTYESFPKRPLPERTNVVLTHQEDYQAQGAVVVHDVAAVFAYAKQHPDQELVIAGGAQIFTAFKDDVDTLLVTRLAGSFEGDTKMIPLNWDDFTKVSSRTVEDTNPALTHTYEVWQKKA

Turning to `Cc1c2cnc3nc(N)nc(O)c3c2c(C)n1C`, the IC50 on Thymidylate synthase [1] is 95 µM; in test [2] it was greater than 95 µM; in the test with Manca [3] it was greater than 10 µM; on Dihydrofolate reductase [4], greater than 95 µM.

Take `Nc1nc(O)c2c(n1)NCC1CN(c3ccc(C(=O)NC(CCC(=O)O)C(=O)O)cc3)CC21` (stereo not drawn): the IC50 at Dihydrofolate reductase [5] was greater than 40 µM; on Dihydrofolate reductase [7], 5 µM; on Thymidylate synthase [8], greater than 40 µM; in the test with Manca [9], greater than 20 µM. This compound displayed an inhibition in test [6] of 34%.

For the compound `Nc1nc(O)c2c(ncc3cn(-c4ccc(C(=O)NC(CCC(=O)O)C(=O)O)cc4)cc32)n1` (stereo not drawn), the half-maximal inhibitory concentration (IC50) against Thymidylate synthase [1] is greater than 100 µM; on Dihydrofolate reductase [5], greater than 80 µM; in the test with Manca [3], 42 µM. Also, the inhibition in test [6] is 23%.

(Values after ChEMBL document CHEMBL1125306, “5,10-Methylenetetrahydro-5-deazafolic acid and analogues: synthesis and biological activities” (J Med Chem, 1992).)
